Test [1] relates to HEY. In words: Cytotoxicity against human HEY cells at 10 uM after 72 hrs by MTT assay. It is filed as functional. In short, it runs like this: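 Single-concentration MTT screen, continuous 72 h exposure at 10 µM (diluted from a 10 mM DMSO stock). MTT was added at 0.5 mg/mL final for 4 h at 37 °C, the formazan was dissolved in DMSO and absorbance read at 570 nm. Result given as % cells killed, (1 − A/C) × 100, done in triplicate. HEY cells were grown in RPMI 1640 with 10% FBS and 2 mM glutamine.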
Background: Tetrazolium assays rely on reduction of a dye to a coloured formazan, in cell work by metabolically active cells.

In test [2] the test system is HCT-116. Put plainly: Cytotoxicity against p53-positive human HCT116 cells at 10 uM after 72 hrs by MTT assay. It is filed as functional.
The test system of test [3] is HCT-116. Put plainly: Cytotoxicity against p53-deficient human HCT116 cells at 10 uM after 72 hrs by MTT assay. It is filed as functional.
The test system of test [4] is HCT-116. In words: Anticlonogenic activity against p53-positive human HCT116 cells assessed as inhibition of colony formation at 0.1 to 20 uM after 24 hrs by crystal violet staining-based microscopic analysis. Type of test: functional, cell-based. In short, it runs like this: (§1)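 Cells plated at 100 cells/well and left to attach overnight. Serial compound dilutions were applied for 24 h, followed by a PBS wash and culture in drug-free medium for 8-10 days until colonies formed. Colonies were fixed in 1% glutaraldehyde for 30 min, stained with 2% crystal violet for 30 min, imaged and counted. Values are the mean of at least three independent experiments.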

For test [5], the system named is HCT-116. Put plainly: Anticlonogenic activity against p53-deficient human HCT116 cells assessed as inhibition of colony formation at 0.1 to 20 uM after 24 hrs by crystal violet staining-based microscopic analysis. It is filed as functional, cell-based. Summed up: as §1
Test [6] relates to HCT-116. In words: Cytotoxicity against p53-deficient human HCT116 cells after 72 hrs by MTT assay. It is filed as functional, cell-based. The following applies: HCT-116, 72 h. Summed up: (§2)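 Cells seeded, allowed to attach, then exposed to the drug continuously for 72 h over multiple doses. MTT was added at 0.5 mg/mL final for 4 h at 37 °C, solubilized in DMSO and read at 570 nm. Inhibition = (1 − A/C) × 100. IC50 was taken from a plot of log concentration versus % inhibition, assays in triplicate, with SD from at least three independent experiments.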

Test [7] concerns HCT-116. Put plainly: Cytotoxicity against p53-positive human HCT116 cells after 72 hrs by MTT assay. It is filed as functional, cell-based. The following applies: HCT-116, 72 h. Summed up: as §2
Test [8] has as its system HCT-116. In words: Growth inhibition of p53-positive human HCT116 cells at > 1 uM after 24 hrs by crystal violet staining-based microscopic analysis. It is filed as functional, cell-based. In short, it runs like this:
as §1

Test [9] deals with HCT-116. In words: Growth inhibition of p53-deficient human HCT116 cells at > 1 uM after 24 hrs by crystal violet staining-based microscopic analysis. It is filed as functional, cell-based. In short, it runs like this:
as §1

For test [10], the system named is HCT-116. Put plainly: Growth inhibition of p53-positive human HCT116 cells at > 5 uM after 24 hrs by crystal violet staining-based microscopic analysis. Type of test: functional, cell-based. Summed up: as §1
Test [11] has as its system HCT-116. In words: Growth inhibition of p53-deficient human HCT116 cells at > 5 uM after 24 hrs by crystal violet staining-based microscopic analysis. It is filed as functional, cell-based. Summed up:
as §1

The subject of test [12] is HCT-116. Put plainly: Induction of cell cycle arrest in p53-deficient human HCT116 cells assessed as accumulation at S phase at 1 uM after 48 hrs by flow cytometric analysis (reference value: 13.5%). It is filed as functional. A general note: In flow cytometry, cells or beads pass a laser one at a time.
Test [13] concerns HCT-116. In words: Induction of cell cycle arrest in p53-deficient human HCT116 cells assessed as accumulation at G0/G1 phase at 1 uM after 48 hrs by flow cytometric analysis (reference value: 60%). It is filed as functional.
In test [14] the test system is HCT-116. In words: Induction of cell cycle arrest in p53-deficient human HCT116 cells assessed as accumulation at G2/M phase at 1 uM after 48 hrs by flow cytometric analysis (reference value: 24.5%). It is filed as functional.
The subject of test [15] is HCT-116. In words: Induction of cell cycle arrest in p53-deficient human HCT116 cells assessed as accumulation at S phase at 1 uM after 24 hrs by flow cytometric analysis (reference value: 13.5%). Type of test: functional.
Test [16] relates to HCT-116. Put plainly: Induction of cell cycle arrest in p53-deficient human HCT116 cells assessed as accumulation at G2/M phase at 1 uM after 24 hrs by flow cytometric analysis (reference value: 24.5%). It is filed as functional.
The test system of test [17] is HCT-116. In words: Induction of cell cycle arrest in p53-deficient human HCT116 cells assessed as accumulation at G0/G1 phase at 1 uM after 24 hrs by flow cytometric analysis (reference value: 60%). It is filed as functional.

Active and inactive are the calls of the source. The rule behind the calls is not given here. A value given as a limit tells only on which side of the number the result lay.

We go through 29 molecules from ChEMBL document CHEMBL1933056, “Cytotoxic potential of novel 6,7-dimethoxyquinazolines” (Eur J Med Chem, 2012).

Turning to `CCCCn1c(-c2cccc(NS(C)(=O)=O)c2)nc2cc(OC)c(OC)cc2c1=O`, the Activity was 9% in test [1], 26% in test [2] and 27% in [3].
As for `COc1cc2nc(Nc3ccc([N+](=O)[O-])cc3)nc(N)c2cc1OC`, the Activity stood at 4% in test [1], 42% in test [2] and 22% in test [3].
In the same order, the values of `COc1cc2nc(-c3ccc(C)cc3)nc(N)c2cc1OC` are 2%, 5% and 16%.
As for `COc1cc2nc(-c3ccccc3Cl)nc(N)c2cc1OC`, the values for the Activity in test [1] and in test [2] were 4% and 18%, respectively.
On to `COc1ccc(NCc2nc3cc(OC)c(OC)cc3c(=O)[nH]2)cc1`, for which the values for the Activity in test [1], in test [2] and in test [3] were 19%, 38% and 22%, respectively.
For orientation: IC50 means the concentration that gives 50% inhibition. As to `COc1cc2nc(Cc3cccc4ccccc34)[nH]c(=O)c2cc1OC`, the outcome in [4] and in [5] was Active. The Activity in test [1] worked out at 66%; in test [2] it was 80%; in test [3], 79%. Also, the results for the half-inhibitory concentration (IC50) in test [6] and in test [7] were 0.7 µM and 1.7 µM, respectively. The “growth inhibition (GI)” value in test [8] and in test [9] was “Active” throughout.
As to `CCCCn1c(-c2ccc(NS(C)(=O)=O)cc2)nc2cc(OC)c(OC)cc2c1=O`, the Activity is given as 0.5% in [1], 6% in [2] and 4% in test [3].
In the same order, the values of `COc1cc2nc(CNc3ccc(C(=O)O)cc3)[nH]c(=O)c2cc1OC` are 0.5%, 30% and 8%.
In the same order, the values of `COc1cc2nc(CNc3ccc(NS(C)(=O)=O)cc3)[nH]c(=O)c2cc1OC` are 9%, 28% and 14%.
`COc1cccc(-c2nc(N)c3cc(OC)c(OC)cc3n2)c1`: the Activity was determined as 7% in [1], 19% in test [2] and 20% in [3].
Turning to `COc1cc2nc(Cc3ccccc3Cl)[nH]c(=O)c2cc1OC`, the Activity in [1] is 35%; in test [2], 59%; in test [3], 50%. Further, the figures for the IC50 in [6] and in test [7] were above 10 µM and 9 µM, respectively.
Consider `COc1cc2nc(-c3cccc(C)c3)nc(N)c2cc1OC`, for which the Activity is reported as 6% in [1], 20% in test [2] and 27% in test [3].
In the case of `COc1cc2nc(-c3cccc(Cl)c3)nc(N=[N+]=[N-])c2cc1OC`, the Activity was 35% in test [1], 56% in test [2] and 45% in [3]. For the same molecule, the IC50 in test [6] and in test [7] was 10 µM each time.
On to `COc1ccc(-c2nc(N)c3cc(OC)c(OC)cc3n2)cc1`, for which the Activity in test [1] is recorded as 17%; in test [2], 21%; in [3], 42%.
As to `COc1cc2nc(-c3ccc(C)cc3)nc(N=[N+]=[N-])c2cc1OC`, the Activity in test [1] is listed as 29%; in test [2] it was 47%; in [3], 66%. In addition, the values for the IC50 in test [6] and in test [7] were 9 µM and 8 µM, respectively.
Regarding `COc1cc2nc(-c3cccc(Cl)c3)[nH]c(=O)c2cc1OC`, the Activity is 42% in test [1], 35% in test [2] and 37% in test [3].
For the molecule `COc1cc2nc(Cc3ccc(Cl)cc3)[nH]c(=O)c2cc1OC`, the Activity in test [1] stood at 49%; in test [2] it was 63%; in test [3] it was 57%. For the same molecule, the figures for the IC50 in test [6] and in test [7] were above 10 µM and 9 µM, respectively.
For `COc1ccc(-c2nc3cc(OC)c(OC)cc3c(=O)[nH]2)cc1`, the Activity was determined as 2% in test [1], 10% in [2] and 3% in test [3].
The matching figures for `CCCCn1c(-c2cccc(-c3nnn[nH]3)c2)nc2cc(OC)c(OC)cc2c1=O`: 4%, 13% and 3%.
For `COc1cc2nc(Nc3ccccc3-c3ccccc3NS(C)(=O)=O)nc(N)c2cc1OC`, the result in test [4] and in test [5] was Active. In addition, the Activity is given as 94% in [1]; 9% in [12]; 54.5% in test [13]; 95% in test [2]; 34.5% in [14]; 14% in test [15]. The Activity in test [3] was 95%; in test [16], 23%; in [17] it was 61%. Also, the “growth inhibition (GI)” value in test [10] and in [11] was “Active” each time. The results for the IC50 in test [6] and in test [7] were 5 µM and 6 µM, respectively.
Regarding `COc1cc2nc(CNc3cccc(NS(C)(=O)=O)c3)[nH]c(=O)c2cc1OC`, the Activity in test [1] was determined as 23%; in test [2] it was 34%; in [3], 31%.
Turning to `COc1ccc(-c2nc(N=[N+]=[N-])c3cc(OC)c(OC)cc3n2)cc1`, the Activity turned out to be 42% in test [1], 58% in test [2] and 48% in [3]. For the same molecule, the IC50 was 7 µM in test [6] and 10 µM in test [7].
Regarding `COc1cc2nc(-c3cccc(C)c3)nc(N=[N+]=[N-])c2cc1OC`, the Activity is 42% in test [1], 55% in [2] and 71% in test [3]. Also, the IC50 in test [6] was above 10 µM; in test [7], 9 µM.
`CCCCn1c(-c2ccc(-c3nnn[nH]3)cc2)nc2cc(OC)c(OC)cc2c1=O`: the values for the Activity in test [1], in test [2] and in test [3] were 2%, 15% and 8%, respectively.
The matching figures for `CCCCn1c(-c2ccc(NC(C)=O)cc2)nc2cc(OC)c(OC)cc2c1=O`: 6%, 19% and 17%.
The matching figures for `COc1cc2nc(-c3cccc(NC(C)=O)c3)[nH]c(=O)c2cc1OC`: 12%, 16% and 22%.
In the same order, the values of `COc1cccc(-c2nc(N=[N+]=[N-])c3cc(OC)c(OC)cc3n2)c1` are 13%, 25% and 24%.
Consider `COc1cc2nc(-c3cccc(Cl)c3)nc(N)c2cc1OC`, for which the results for the Activity in [1], in test [2] and in test [3] were 3%, 19% and 2%, respectively.
Take `COc1cc2nc(-c3ccccc3Cl)nc(N=[N+]=[N-])c2cc1OC`: the Activity in test [1] amounted to 43%; in test [2] it was 50%; in test [3], 63%. Besides, the figures for the IC50 in test [6] and in test [7] were above 10 µM and 8 µM, respectively.
